Casp6 inh – caspase-6 (human) enzyme inhibition. purified caspase-6, Z-VEID-R110 cleavage fluorescence. hit rate 0.53% among 350,000. P55212. inhibition, % at 12.5 µM;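 active = mean inhibition across replicates at least about 35%, with every replicate also reaching that limit, limit read from the data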;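 also: 0% = median of neutral control wells and 100% = no fluorescence left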
HCV NS3 hel inh – HCV NS3 helicase inhibition; NS3 helicase DNA unwinding, Cy5 molecular beacon fluorescence; inhibition, % at 10.9 µM; hit rate 0.56% among 290,000; AID 1800;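 active = inhibition above the mean of all tested compounds plus 3 SD, set per campaign, cut at about 35% in these data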;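 also: 0% = DMSO wells and 100% = thioflavine S control wells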
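System: NS3 helicase fragment of HCV / Schedule: 1 h at 25 °C / Control set: DMSO alone as 0% and 110 µM thioflavine S as 100% / Reagent: Cy5/quencher beacon DNA duplex and ATP to start / Technique: Cy5 fluorescence / Replication: singlicate / Evaluation: % inhibition of end-to-start signal ratio versus controls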
DNMT1 inh – blocks human DNA methyltransferase DNMT1 | P26358 | hit rate 0.83% among 360,000 | inhibition (reported as % activation of signal), % at 10 µM | DNMT1 molecular beacon, Hinp1I cleavage, fluorescence
NSD2 inh – NSD2 (human) methyltransferase inhibition | O96028 | NSD2 peptide methylation, AlphaScreen, 120 min | inhibition, % at 12.5 µM | hit rate 0.54% among 310,000 | AID 743445
Target sequence (O96028 whole entry, looked up): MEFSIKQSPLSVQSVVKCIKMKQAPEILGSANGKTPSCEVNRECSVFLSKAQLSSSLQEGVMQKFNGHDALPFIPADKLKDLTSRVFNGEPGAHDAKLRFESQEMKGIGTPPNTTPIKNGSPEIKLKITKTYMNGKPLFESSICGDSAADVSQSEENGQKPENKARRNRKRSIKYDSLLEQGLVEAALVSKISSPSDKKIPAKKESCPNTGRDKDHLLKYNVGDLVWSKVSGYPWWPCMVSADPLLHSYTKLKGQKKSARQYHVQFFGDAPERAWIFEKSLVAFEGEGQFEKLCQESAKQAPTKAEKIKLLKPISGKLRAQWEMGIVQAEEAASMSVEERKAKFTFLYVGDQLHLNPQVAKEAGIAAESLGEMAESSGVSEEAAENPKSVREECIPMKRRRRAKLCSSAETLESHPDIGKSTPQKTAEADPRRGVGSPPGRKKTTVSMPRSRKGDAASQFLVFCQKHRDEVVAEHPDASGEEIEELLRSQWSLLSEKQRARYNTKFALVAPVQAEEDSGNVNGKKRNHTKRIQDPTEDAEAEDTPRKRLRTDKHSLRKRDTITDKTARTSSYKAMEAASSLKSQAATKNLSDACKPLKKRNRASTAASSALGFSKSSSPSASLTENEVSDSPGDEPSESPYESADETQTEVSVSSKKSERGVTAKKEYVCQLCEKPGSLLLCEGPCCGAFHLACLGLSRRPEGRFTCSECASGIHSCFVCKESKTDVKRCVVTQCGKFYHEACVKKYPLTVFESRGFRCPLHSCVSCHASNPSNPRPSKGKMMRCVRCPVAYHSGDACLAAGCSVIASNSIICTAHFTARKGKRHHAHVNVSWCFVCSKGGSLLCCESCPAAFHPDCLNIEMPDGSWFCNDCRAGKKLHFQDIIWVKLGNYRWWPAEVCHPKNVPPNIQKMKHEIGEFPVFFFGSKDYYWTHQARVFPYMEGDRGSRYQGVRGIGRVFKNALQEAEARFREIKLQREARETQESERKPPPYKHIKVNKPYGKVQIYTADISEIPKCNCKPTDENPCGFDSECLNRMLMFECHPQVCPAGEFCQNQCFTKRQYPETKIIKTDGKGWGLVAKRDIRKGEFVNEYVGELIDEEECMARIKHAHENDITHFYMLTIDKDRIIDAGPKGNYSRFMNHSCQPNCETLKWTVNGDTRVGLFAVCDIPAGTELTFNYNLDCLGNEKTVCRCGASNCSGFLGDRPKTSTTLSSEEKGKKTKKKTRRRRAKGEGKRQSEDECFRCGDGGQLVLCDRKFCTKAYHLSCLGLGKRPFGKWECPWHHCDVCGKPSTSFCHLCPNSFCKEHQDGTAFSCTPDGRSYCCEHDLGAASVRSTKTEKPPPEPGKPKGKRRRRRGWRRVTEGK
NS3 helicase cf – HCV NS3 helicase inhibition, confirmation assay | NS3 helicase DNA unwinding, Cy5 molecular beacon fluorescence | AID 1943 | shares compounds with HCV NS3 hel inh | inhibition, % at 10.9 µM | hit rate 31% among 1,600;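 active = inhibition above the mean of all tested compounds plus 3 SD, cutoff set per campaign, cut at about 36% in these data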
FID counter trip – counter-screen for HCV NS3 helicase inhibitors: DNA intercalator displacement | inhibition, % at 7.9 µM | shares compounds with HCV NS3 hel inh | DNA fluorescent intercalator displacement, fluorescence | hit rate 4% among 1,600 | AID 1945; in the data active = inhibition above about 37%;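 also: 0% = vehicle and 100% = reference compound; higher means more displacement of ethidium bromide from the DNA hairpin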
FID counter DR – DNA intercalator displacement in dose response | fluorescent intercalator displacement from DNA, fluorescence | 120 tested, under 10 active | shares compounds with HCV NS3 hel inh | AID 2172 | IC50, µM; call rule not given here
The depositor's hits bear a star; nt = no result given. Rows were chosen to be rich in hits. Some 1.5% of all compounds tested hit in one or more screens of this group. Rule as the data show it, unless noted: active = inhibition above about 50%; inactive = the rest.

SMILES	Casp6 inh	HCV NS3 hel inh	DNMT1 inh	NSD2 inh	NS3 helicase cf	FID counter trip	others
O=C(C[C@@H]1CC[C@H](NC(=O)C2CC2)[C@@H](CO)O1)NC1CCC1	1	nt	nt	nt	nt	nt
O=C(CCN1C(=O)/C(=C/c2cccs2)SC1=S)Nc1cccc(C(=O)O)c1	2	36*	2	18	58*	4
COc1ccc2c3c(n(C)c2c1)[C@@H](CO)N(C(=O)c1ccccn1)CC31CCN(C(=O)Cc2ccccc2)CC1	6	nt	nt	nt	nt	nt
COc1ccc2c(c1)O/C(=C\c1ccco1)C2=O	22	44*	9	18	-1	24
O=C1S/C(=C\C=C\c2ccco2)C(=O)N1c1ccccc1	nt	49*	9	5	45*	34
CC1=CCC2C(=O)N(c3ccc4ccccc4n3)C(=O)C2C1 (stereo not drawn)	nt	10	1	0	nt	nt
CCOC(=O)c1sc2ncn(/N=C/N(C)C)c(=O)c2c1C	nt	41*	1	-2	-5	11
O=C(O)CCN1C(=O)/C(=C2\C(=O)N(Cc3ccccc3Cl)c3ccccc32)SC1=S	-4	44*	89*	5	91*	4	FID counter DR=>79
Cc1nn(CC(=O)NCCc2ccco2)c(=O)c2nn(-c3ccccc3)c(C)c12	2	48*	18	2	8	-7
CC(CCc1ccco1)NC(=O)CCc1nnc2ccc(NCc3ccccc3Cl)nn12 (stereo not drawn)	0	61*	4	0	4	-2
Cc1cc(N2C(=O)C(=O)/C(=C(/O)c3ccc(F)cc3)C2c2ccc(Cl)cc2)no1 (stereo not drawn)	nt	43*	1	-2	68*	-4
COc1cc(/C=C2\SC(=S)N(C(C(=O)O)c3ccccc3)C2=O)ccc1O (stereo not drawn)	-1	43*	-3	14	75*	-1
Cc1ccc(-n2ncc(C#N)c2/N=C/N2CCCCCC2)cc1	nt	101*	-2	-9	1	-38
CCOC(=O)c1ccc2c(c1)nc(-c1ccccn1)n2CC	-3	36*	2	-2	1	-17
COc1cc(NS(=O)(=O)c2ccc(NC(=S)NC(=O)c3ccc(F)cc3)cc2)nc(OC)n1	nt	40*	-1	1	27	-13
COCC(=O)N1CC[C@@H]2[C@H]1c1cc(-c3cccc(OC)c3)ccc1N(C)[C@H]2CO	-1	nt	nt	nt	nt	nt
O=C(O)CCC(=O)N1N=C(c2c(-c3ccccc3)c3cc(Cl)ccc3[nH]c2=O)CC1c1cccs1 (stereo not drawn)	1	37*	-2	7	90*	-9
Nc1ccc(O)cc1C(=O)OCC(=O)c1ccc(C2CCCCC2)cc1	nt	59*	2	17	-1	16
COC1=CC(=NCl)C=CC1=NCl	nt	nt	43	-10	nt	nt
CCOC(=O)C1=C(C)N=c2s/c(=C\c3ccc(OCC(=O)O)cc3)c(=O)n2C1c1ccccc1OC (stereo not drawn)	7	-46	3	2	nt	nt
O=C(Nc1ccc2c(c1)[C@@H]1C[C@@H](CC(=O)N3CCc4ccccc4C3)O[C@@H](CO)[C@@H]1O2)C1CCC1	1	nt	nt	nt	nt	nt
CCS(=O)(=O)N1CCCCN2[C@@H](CO)[C@@H](c3ccc(-c4ccccc4F)cc3)[C@@H]2C1	-4	nt	nt	nt	nt	nt
CCOC(=O)C(CCCCP(=O)(c1ccccc1)c1ccccc1)(NC(C)=O)C(=O)OCC	-1	-8	-2	15	nt	nt
COc1ccc(S(=O)(=O)N2Cc3ccccc3CC2C(=O)Nc2ccc3c(c2)OCO3)cc1 (stereo not drawn)	nt	-2	-8	-4	nt	nt
Cc1ccc(N(C(=O)c2csnn2)C(C(=O)NC2CCCC2)c2ccncc2)c(C)c1 (stereo not drawn)	0	39*	-1	-3	-7	-8
CNC[C@H]1Oc2ccc(NS(=O)(=O)c3ccc(C)cc3)cc2C(=O)N([C@@H](C)CO)C[C@@H]1C	-1	nt	nt	nt	nt	nt
COCC(=O)N1[C@@H]2CN(C(=O)NC(C)C)c3ccccc3[C@@H]2[C@@H]1CO	8	nt	nt	nt	nt	nt
